Legend:
[1] = biological target: T1, Polyunsaturated fatty acid 5-lipoxygenase (Rattus norvegicus, UniProt P12527); experiment: 5-lipoxygenase inhibitory activity against rat polymorphonuclear leucocytes from female wistar rat, by using LTB4.
T1 sequence (P12527 whole entry): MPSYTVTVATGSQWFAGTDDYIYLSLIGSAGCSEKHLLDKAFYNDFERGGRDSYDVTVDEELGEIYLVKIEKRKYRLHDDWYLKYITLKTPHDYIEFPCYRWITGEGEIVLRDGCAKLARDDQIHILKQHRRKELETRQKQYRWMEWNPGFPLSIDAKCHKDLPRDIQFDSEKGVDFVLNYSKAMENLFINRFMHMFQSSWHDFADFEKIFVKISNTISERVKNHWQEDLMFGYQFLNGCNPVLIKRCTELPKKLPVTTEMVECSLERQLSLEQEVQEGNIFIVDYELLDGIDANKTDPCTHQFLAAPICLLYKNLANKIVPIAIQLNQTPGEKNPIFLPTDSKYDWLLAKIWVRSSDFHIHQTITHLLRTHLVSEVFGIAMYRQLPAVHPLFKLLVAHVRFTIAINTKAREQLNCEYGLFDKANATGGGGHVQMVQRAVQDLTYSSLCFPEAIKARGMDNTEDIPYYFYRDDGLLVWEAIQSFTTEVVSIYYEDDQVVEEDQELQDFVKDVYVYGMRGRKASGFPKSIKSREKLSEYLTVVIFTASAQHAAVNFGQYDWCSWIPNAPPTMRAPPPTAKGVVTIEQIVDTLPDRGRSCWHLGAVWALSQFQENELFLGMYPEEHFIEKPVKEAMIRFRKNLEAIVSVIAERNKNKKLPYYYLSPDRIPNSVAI

[2] = biological target: T2, Polyunsaturated fatty acid 5-lipoxygenase (Rattus norvegicus) (UniProt P12527); experiment: Inhibition of 5-lipoxygenase pathway in rat polymorphonuclear assay, by ability to inhibit formation of LTB4 AT 10 uM
T2 sequence (whole entry): T1 sequence (P12527 whole entry)

[3] = test system: Rattus norvegicus; experiment: Antiinflammatory activity by rat Carrageenan edema assay at 50 mg/kg peroral administration (3h edema).; assay type: functional; conditions: route oral
Summary of the method: (§1)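 Groups of six male Sprague-Dawley rats (150-165 g) were dosed po in 0.5% methyl cellulose. One hour later, 0.1 mL of 1% carrageenan was injected subplantar into the right hind paw. Edema was taken as the 3 h paw volume minus the zero-time volume and expressed as percent change versus vehicle; screening dose was 50 mg/kg po.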

[4] = test system: Rattus norvegicus; experiment: Antiinflammatory activity by rat adjuvant arthritis assay at 30 mg/kg peroral administration (uninjected paw at day 16).; conditions: route oral
[5] = test system: Rattus norvegicus; experiment: Anti-inflammatory activity by rat carrageenan edema assay (3h edema).; assay type: functional; summary of the method: as §1
[6] = biological target: T1, Polyunsaturated fatty acid 5-lipoxygenase; experiment: 5-lipoxygenase inhibitory activity against rat polymorphonuclear leucocytes from female wistar rat, by using 5-HETE.
Summary of the method: (§2)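 Rat polymorphonuclear leucocytes at 10^7 cells/mL in HBSS (Mg2+, Ca2+, 10 mM cysteine) were preincubated with compound, added in DMSO, for 10 min at 37 °C with shaking. Radiolabeled eicosanoids (5-HETE for the 5-LO pathway, TXB2 for the CO pathway) were separated by HPLC and detected with an in-line radioactivity detector. Results are given as percent change at 10 µM or 50 µM.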

[7] = species on record: Rattus norvegicus; experiment: Anti-inflammatory activity by rat adjuvant Arthritis assay (uninjected paw at day 16).
[8] = biological target: T3, Cyclooxygenase (Rattus norvegicus, UniProt P35355+Q63921); experiment: Prostaglandin G/H synthase Inhibitory activity against rat polymorphonuclear leucocytes from female wistar rat, by using PGE-2.
T3 sequence (P35355 whole entry): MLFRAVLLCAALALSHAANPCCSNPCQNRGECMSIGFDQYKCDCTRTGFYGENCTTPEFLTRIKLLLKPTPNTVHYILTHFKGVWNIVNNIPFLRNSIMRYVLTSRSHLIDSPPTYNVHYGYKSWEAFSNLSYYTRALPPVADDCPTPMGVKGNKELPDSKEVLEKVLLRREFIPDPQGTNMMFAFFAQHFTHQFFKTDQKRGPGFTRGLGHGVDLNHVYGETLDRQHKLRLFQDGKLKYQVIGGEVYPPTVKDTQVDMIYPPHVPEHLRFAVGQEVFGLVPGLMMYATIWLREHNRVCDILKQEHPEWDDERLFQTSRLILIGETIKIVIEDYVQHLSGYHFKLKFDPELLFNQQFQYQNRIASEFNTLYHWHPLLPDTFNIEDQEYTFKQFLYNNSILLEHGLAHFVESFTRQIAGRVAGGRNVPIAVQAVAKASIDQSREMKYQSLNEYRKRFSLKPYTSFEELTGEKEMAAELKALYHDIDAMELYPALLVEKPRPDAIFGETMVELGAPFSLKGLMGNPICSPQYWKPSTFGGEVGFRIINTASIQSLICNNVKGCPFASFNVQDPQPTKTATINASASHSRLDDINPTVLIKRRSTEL
T3 sequence (Q63921 whole entry): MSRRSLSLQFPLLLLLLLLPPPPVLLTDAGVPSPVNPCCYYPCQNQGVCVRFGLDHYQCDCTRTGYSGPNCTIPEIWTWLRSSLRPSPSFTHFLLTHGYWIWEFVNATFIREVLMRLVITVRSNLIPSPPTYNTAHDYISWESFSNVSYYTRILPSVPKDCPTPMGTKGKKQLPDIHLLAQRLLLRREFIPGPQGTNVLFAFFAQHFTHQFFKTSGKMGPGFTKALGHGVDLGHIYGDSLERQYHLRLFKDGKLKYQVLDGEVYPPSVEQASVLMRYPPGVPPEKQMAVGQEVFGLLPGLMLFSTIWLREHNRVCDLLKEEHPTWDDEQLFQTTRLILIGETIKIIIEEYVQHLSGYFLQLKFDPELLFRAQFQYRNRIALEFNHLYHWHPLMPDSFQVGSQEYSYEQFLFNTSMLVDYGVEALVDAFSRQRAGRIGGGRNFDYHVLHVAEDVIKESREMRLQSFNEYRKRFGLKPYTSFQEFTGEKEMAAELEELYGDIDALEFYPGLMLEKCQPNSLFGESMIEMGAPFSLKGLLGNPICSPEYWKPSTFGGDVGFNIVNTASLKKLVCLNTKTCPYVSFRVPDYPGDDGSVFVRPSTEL

[9] = biological target: T2, Polyunsaturated fatty acid 5-lipoxygenase (Rattus norvegicus); experiment: Inhibition of 5-lipoxygenase pathway in rat polymorphonuclear assay (inhibition of 5-HETE formation); summary of the method: as §2
[10] = biological target: T3, Cyclooxygenase; experiment: Prostaglandin G/H synthase Inhibitory activity against rat polymorphonuclear leucocytes from female wistar rat, by using TXB2.; summary of the method: as §2

Cc1ccc(C(O)c2nc3c(cc2C)CCCCC3)cc1 (stereo not given)
IC50 [1]: 14 µM
Change [2]: -43%
Change [3]: -58%
Change [4]: -49%
ED50 [5]: 40 mg/kg
IC50 [6]: 27 µM
ED50 [7]: 30 mg/kg
IC50 [8]: > 50 µM
Change [9]: -49%
IC50 [10]: 33 µM

Reference: ChEMBL document CHEMBL1128308, “Synthesis and antiinflammatory activity of certain 5,6,7,8-tetrahydroquinolines and related compounds” (J Med Chem, 1995)
